Rows were chosen to be rich in hits. Some 3.4% of all compounds tested hit in one or more screens of this group.
VIM-2 inhibitor: blocks Pseudomonas aeruginosa VIM-2 metallo-beta-lactamase; purified VIM-2, nitrocefin hydrolysis, epi-absorbance fluorescence; inhibition, % at 5.6 µM; 0.89% of 290,000 active;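 active = inhibition above the mean of all tested compounds plus 3 SD, cutoff set per screening run, cut at about 7.5% in these data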;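 also: red hydrolysis product quenches plate fluorescence so inhibitors raise well fluorescence; 0% = enzyme with DMSO and 100% = DMSO without enzyme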
MEKK2 mut-MEK5: signal of MEK5 binding to mutant human MEKK2 PB1 domain. bead flow cytometry, Alexa488-MEK5 binding to MEKK2 mutant. percent response, % at 10 µM. 0.35% of 290,000 active. AID 1530; in the data active = percent response above about 24%, passing the limit was not always enough
IMP-1 inhibitor: blocks Pseudomonas aeruginosa IMP-1 metallo-beta-lactamase. inhibition, % at 5.6 µM. 0.45% of 290,000 active. purified IMP-1, nitrocefin hydrolysis, epi-absorbance fluorescence;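 active = inhibition above the mean plus 3 SD of all compounds in the same screening run, cut at about 4.5% in these data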;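 also: 0% = IMP-1 with DMSO and 100% = DMSO wells lacking enzyme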
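System: purified recombinant IMP-1 beta-lactamase. Medium: Zinc- and detergent-supplemented HEPES buffer, pH 7.1. Compound: one 5.6 µM dose […]. Schedule: 15 min preincubation plus 25 min reaction at 25 °C. Technique: Epi-absorbance fluorescence, 480 nm excitation, 530 nm emission.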
MEKK3 PB1 HTS: modulators (inhibitors or enhancers) of MEK5 binding to human MEKK3 PB1 domain | 1.4% of 290,000 active | AID 1529 | bead-based flow cytometry, Alexa488-MEK5 binding to MEKK3; actives lie on both sides; 0 = blocked by unlabeled MEK5, 100 = vehicle | binding response (% of control), % at 10 µM;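 active = binding response more than 3 SD above or below the average of its plate-row segment, actives on both sides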;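 also: Alexa488 bead fluorescence after subtracting the streptavidin-only scavenger bead signal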
Target sequence (Q99759 whole entry, looked up, the tested form may be a part): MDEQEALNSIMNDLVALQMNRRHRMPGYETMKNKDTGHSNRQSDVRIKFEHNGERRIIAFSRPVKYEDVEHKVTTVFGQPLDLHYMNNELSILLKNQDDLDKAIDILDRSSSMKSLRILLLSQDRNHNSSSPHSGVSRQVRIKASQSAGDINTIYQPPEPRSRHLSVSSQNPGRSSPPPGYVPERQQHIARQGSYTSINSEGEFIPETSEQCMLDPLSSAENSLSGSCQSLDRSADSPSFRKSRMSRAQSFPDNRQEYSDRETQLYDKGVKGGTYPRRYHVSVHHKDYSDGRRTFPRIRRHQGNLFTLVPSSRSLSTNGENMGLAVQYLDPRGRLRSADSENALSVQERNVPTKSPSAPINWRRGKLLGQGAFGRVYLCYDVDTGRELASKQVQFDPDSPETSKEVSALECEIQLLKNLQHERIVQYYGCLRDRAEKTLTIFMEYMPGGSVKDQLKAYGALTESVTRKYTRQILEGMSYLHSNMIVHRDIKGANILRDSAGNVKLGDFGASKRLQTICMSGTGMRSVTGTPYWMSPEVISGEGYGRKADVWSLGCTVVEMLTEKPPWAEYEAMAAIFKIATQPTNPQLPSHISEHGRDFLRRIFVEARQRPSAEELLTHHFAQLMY
MEKK2 WT-MEK5: raises or lowers MEK5 binding to wildtype human MEKK2 PB1 domain. Q9Y2U5. bead flow cytometry, Alexa488-MEK5 binding to MEKK2 WT; actives lie on both sides. binding response (% of control), % at 10 µM. 1.1% of 290,000 active. AID 1531; in the data active = binding response below about 67% or above about 130%
MEKK2wt confirm: raises or lowers MEK5 binding to wildtype human MEKK2, retest; 2.4% of 5,900 active; bead flow cytometry, Alexa488-MEK5 binding to MEKK2 WT; actives lie on both sides; binding response (% of control), % at 10 µM; shares compounds with MEKK3 PB1 HTS; in the data active = binding response below about 16% or above about 210%; inactive = in between
MEKK2mut confirm: signal of MEK5 binding to mutant human MEKK2, retest; shares compounds with MEKK3 PB1 HTS; bead flow cytometry, Alexa488-MEK5 binding to MEKK2 mutant; 2% of 5,900 active; percent response, % at 10 µM; AID 1893; in the data active = percent response mostly above about 71%, no sharp cut-off; inactive = mostly below about 38%;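 also: higher means compound restores mutant binding toward wildtype level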
MEKK3 confirm: confirmation of inhibitors of MEK5 binding to human MEKK3; shares compounds with MEKK3 PB1 HTS; bead flow cytometry, Alexa488-MEK5 binding to MEKK3; active compounds read low; binding response (% of control), % at 10 µM; 1.8% of 5,900 active;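 active = binding response below 72% of control, or above a set upper limit, though filed actives all read lower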;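 also: 100% = DMSO only wells and 0% = binding blocked by excess unlabeled MEK5; lower values mean stronger disruption of MEK5 binding to MEKK3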
An asterisk follows results filed as active; · = not tested or not shown; [ ] = another dose, or the depositor's remark.

SMILES	VIM-2 inhibitor	MEKK2 mut-MEK5	IMP-1 inhibitor	MEKK3 PB1 HTS	MEKK2 WT-MEK5	MEKK2wt confirm	MEKK2mut confirm	MEKK3 confirm
COCCNC(=O)Cc1cn(C)c2ccccc12	-1	19	-3	110	112	·	·	·
CC(C)CCNC(=O)COc1ccc2c3c(c(=O)oc2c1)CCC3	3	3	0	98	97	·	·	·
COCCNC(=O)c1ccc2c3n(nc2c1)-c1ccc(Cl)cc1CO3	·	4	·	99	100	·	·	·
COc1ccc(OC)c(/C=c2\sc3nc(-c4cccs4)nn3c2=O)c1	-6	1	-4	103	90	·	·	·
Cc1ccc2c(c1)C1NC(=S)NC(C)(O2)C1C(=O)Nc1ccc(Cl)cc1 (stereo not drawn)	-3	0	-5	146*	102	104	3	108
O=C(NCCCN1CCN(CCCNC(=O)c2cc([N+](=O)[O-])ccc2Cl)CC1)c1cc([N+](=O)[O-])ccc1Cl	-2	24	-3	91	206*	205	79*	105
O/N=C/c1cc(Br)ccc1OCc1ccccc1F	-1	12	-1	116	128	·	·	·
COc1cccc(/C=N/Nc2ncnc3scc(-c4ccccc4)c23)c1OC	-3	3	1	109	100	·	·	·
C=CCN1c2ccccc2[C@]23C[C@@H](C(=O)OC)N(C(=O)c4cc(C)oc4C)C2=NC(C(=O)OC)=C(C(=O)OC)[C@H]13	·	2	·	127	147*	94	-4	93
c1ccc2c(N3CCCCC3)nc(N3CCCCC3)nc2c1	2	·	-1	·	·	·	·	·
O=C(NCc1ccco1)c1ccc(=O)[nH]n1	-2	-11	1	82*[inhibitor]	90	117	1	103
N#C/C(=C\c1cn(CCOc2ccccc2)c2ccccc12)C(=O)NCc1ccco1	-1	-1	-2	100	93	·	·	·
Cc1cccc(NC(=O)CSc2nc3nc4c(cc3c(=O)n2-c2ccccc2)CCCC4)c1	-1	0	-2	132*	104	90	-3	99
Cn1cc(/C=C2/SC(=O)N(c3ccccc3)C2=O)c2ccccc21	2	·	0	·	·	·	·	·
CCc1ccc(C2=NNC(=Nc3cccc(S(=O)(=O)N(C)C)c3)SC2)cc1	-5	0	-1	128*	104	101	-2	103
CCN(CC)c1ccc2nc3c4ccccc4c(=O)cc-3oc2c1	7	-26	0	89	53*[inhibitor]	76	-14	96
CCCCN1C(=O)/C(=C/C=C2\N(C)c3ccccc3C2(C)C)SC1=S	3	156*	4	67	130	36	-58*[inhibitor]	41*
CCCOc1ccc(C(=O)CCC(=O)OCC(=O)Nc2ccc(OCC)cc2)cc1	-3	3	-4	97	108	·	·	·
CN1/C(=C\C=N\NC(=O)c2ccccc2Br)C(C)(C)c2ccccc21	-2	-1	-3	92	96	·	·	·
Cc1c(NC(=O)C2CC(c3ccc(F)cc3)=NO2)c(=O)n(-c2ccccc2)n1C (stereo not drawn)	1	-38	3	9.0*[inhibitor]	17*[inhibitor]	104	7	102
O=C(OCC1COc2ccccc2O1)c1c(F)cccc1F (stereo not drawn)	-5	-20	-5	66*[inhibitor]	76	105	-4	103
COc1ccc(CCNC(=O)CSc2nc(O)cc(=O)[nH]2)cc1OC	-2	29	-2	134*	114	106	10	110
COc1cc(C(=O)NCC(=O)N/N=C/c2cccc(OC(=O)c3ccco3)c2)cc(OC)c1OC	-2	4	0	103	100	·	·	·
O=C(OCc1nnc(-c2ccc(Cl)cc2)o1)c1ccncc1	-1	-2	3	97	90	·	·	·
Clc1ccc(SCc2csc(N3CCOCC3)n2)cc1	0	-32	1	74*[inhibitor]	75	95	-4	97
SMILES	VIM-2 inhibitor	MEKK2 mut-MEK5	IMP-1 inhibitor	MEKK3 PB1 HTS	MEKK2 WT-MEK5	MEKK2wt confirm	MEKK2mut confirm	MEKK3 confirm
Cc1cc(C)c2c(=O)[nH]c(SCC(=O)Nc3ccccc3)nc2n1	-1	9	-2	105	109	·	·	·
O=c1[nH]c2ccc(NC(=S)NCCc3ccccc3)cc2[nH]1	0	-13	1	41*[inhibitor]	44*[inhibitor]	96	3	101
O=C(/C=C/c1ccco1)NC(=S)Nc1ccc(C(=O)O)cc1	0	-5	1	99	99	·	·	·
CCC(=O)Nc1ccc(C(=O)CSc2nnc(-c3ccc(NS(C)(=O)=O)cc3)n2C)cc1OC	-3	-1	-3	73*[inhibitor]	94	103	4	104
Cc1ccc(CN2CCC(c3cc(-c4ccc(Cl)cc4)n[nH]3)CC2)cc1	-4	27*	-2	106	167*	155	32	109
COCCn1c(Sc2ccccc2)nc2c1c(=O)[nH]c(=O)n2C	-1	-21	-2	2.0*[inhibitor]	3.0*[inhibitor]	101	3	100
Cc1ccc2ncnc(Nc3ccc(C)c(C)c3)c2c1	-4	5	-4	108	108	·	·	·
COc1ccccc1CNC(=O)c1cn(C)c2ccc(S(=O)(=O)N3CCCCC3)cc2c1=O	-1	192*	0	127	108	98	-8	99
COc1ccc(C)cc1S(=O)(=O)N1CCCCCC1	-5	26	-4	129*	112	99	6	102
COc1ccccc1-n1cnc(N)c1C(C)=O	-2	-11	-2	91	96	·	·	·
CCOC(=O)c1c(CSc2ccsc2)n(C)c2cc(Br)c(O)c(CN(C)C)c12	0	32	-1	107	117	·	·	·
Cc1cc(Cl)ccc1NC(=S)NCc1ccccc1Cl	-2	0	-4	128*	109	103	2	101
O=c1[nH]c(SCc2nc3ccccc3c(=O)n2-c2ccccc2)nc2ccccc12	2	1	1	94	101	·	·	·
Cc1ccc(C(=O)Nn2c(O)c(C=C3N=c4ccccc4=N3)sc2=S)cc1	-3	-6	-4	72	39*[inhibitor]	39	-30	91
COCCNc1c2c(nc3c(-c4ccccc4)c(C)nn13)CCC2	6	-15	-3	91	92	·	·	·
C#CCOCCOCCOCCNc1nc(N2CCN(C(=O)[C@H]([C@@H](C)CC)n3cc([C@@H](N)Cc4ccc(O)cc4)nn3)CC2)nc(N2CCN(C(=O)[C@H](CCCCN)n3cc([C@@H](N)CC(C)C)nn3)CC2)n1	-2	79*	-4	113	221*	183	110*	108
Cc1ccc(N2C(=O)C3C(c4ccccc4)N4CCCN4C3(C)C2=O)cc1 (stereo not drawn)	-2	-1	-6	66*[inhibitor]	84	105	2	102
